Measurements: ChEMBL document CHEMBL4706580, “4-Amino-1,2,4-triazole-3-thione-derived Schiff bases as metallo-β-lactamase inhibitors” (Eur J Med Chem, 2020)
Active and inactive are the calls of the source. The rule behind the calls is not given here.

Assays:
[1] = Inhibition of beta-lactamase IMP-1 (unknown origin) expressed in Escherichia coli BL21(DE3) using imipenem as substrate by measuring substrate hydrolysis at 200 uM by spectrophotometric analysis
How it was run: (§1)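 Purified enzyme (overproduced in E. coli BL21(DE3), pET-9a; ion-exchange and gel filtration), 1-70 nM final. Reporter substrate 150 μM imipenem, read at 300 nm, 30 °C, 50 mM HEPES pH 7.5. Single-point screen at 100 or 200 μM; Ki from v0/vi vs [I] (0.5–1,000 μM final) assuming competitive inhibition, or Dixon plot. Triplicate.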

[2] = Inhibition of beta-lactamase IMP-1 (unknown origin) expressed in Escherichia coli BL21(DE3) using imipenem as substrate by measuring substrate hydrolysis at 100 uM by spectrophotometric analysis; how it was run: as §1
[3] = Inhibition of beta-lactamase NDM-1 (unknown origin) expressed in Escherichia coli LZ2310 assessed as potentiation of ceftazidime antibacterial activity by measuring ceftazidime induced diameter of inhibition zone at 40 uM incubated for 18 hrs by disk diffusion method (reference value: 15 mm)
How it was run: (§2)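 Efflux-deficient E. coli LZ2310 (NorE, MdfA, AcrA knocked out) carrying pLB-II with the cloned MBL gene. Mueller-Hinton, CLSI disk diffusion; antibiotic disks (30 µg cefoxitin for VIM-2, 10 µg ampicillin for VIM-4, 30 µg ceftazidime for NDM-1/IMP-1) loaded with inhibitor in DMSO (≤15 µL). Zone diameter after 18 h, 35 ± 1 °C; DMSO and 220 µg EDTA controls. Triplicate.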

[4] = Inhibition of beta-lactamase NDM1 (unknown origin) expressed in Escherichia coli BL21(DE3) using cefotaxime/nitrocefin as substrate by measuring substrate hydrolysis by spectrophotometric analysis
How it was run: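 His-tagged enzyme from E. coli BL21(DE3) pET-15b, affinity-purified, 1-70 nM final. Reporter substrate 120 μM cefotaxime (260 nm) or 100 μM nitrocefin (482 nm), 30 °C, 50 mM HEPES pH 7.5. Inhibitor 0.5–1,000 μM final; competitive Ki from v0/vi vs [I] slope or Dixon plot. Triplicate.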

[5] = Inhibition of beta-lactamase VIM2 (unknown origin) expressed in Escherichia coli BL21(DE3) using imipenem as substrate by measuring substrate hydrolysis at 100 uM by spectrophotometric analysis; how it was run: as §1
[6] = Inhibition of beta-lactamase VIM4 (unknown origin) expressed in Escherichia coli BL21(DE3) using imipenem as substrate by measuring substrate hydrolysis at 100 uM by spectrophotometric analysis; how it was run: as §1
[7] = Inhibition of beta-lactamase L1 (unknown origin) expressed in Escherichia coli BL21(DE3) using nitrocefin as substrate by measuring substrate hydrolysis at 100 uM preincubated for 30 mins by spectrophotometric analysis
How it was run: (§3)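 Enzyme 0.2–0.8 nM in 25 mM HEPES pH 7.5 with 50 μM ZnCl2 final, pre-incubated 30 min at 21 °C with inhibitor (100 μM screen). Nitrocefin 100 μM final, read at 482 nm, 30 °C. Residual activity vs three uninhibited samples; Ki (1–100 μM inhibitor) from Hanes linearization, competitive model. Triplicate.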

[8] = Inhibition of beta-lactamase VIM4 (unknown origin) expressed in Escherichia coli BL21(DE3) using imipenem as substrate by measuring substrate hydrolysis at 200 uM by spectrophotometric analysis; how it was run: as §1
[9] = Inhibition of beta-lactamase VIM2 (unknown origin) expressed in Escherichia coli BL21(DE3) using imipenem as substrate by measuring substrate hydrolysis at 200 uM by spectrophotometric analysis; how it was run: as §1
[10] = Inhibition of beta-lactamase CphA (unknown origin) expressed in Escherichia coli BL21(DE3) using imipenem as substrate by measuring substrate hydrolysis at 100 uM by spectrophotometric analysis
How it was run: (§4)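 Enzyme 0.2–0.8 nM in 15 mM cacodylate pH 6.5, no added zinc, pre-incubated 30 min at 21 °C with inhibitor (100 μM screen). Imipenem substrate added from 10 mM stock; hydrolysis at 300 nm, 30 °C. Residual activity vs three uninhibited samples; Ki (1–100 μM inhibitor) by Hanes linearization, competitive model. Triplicate.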

[11] = Inhibition of beta-lactamase NDM1 (unknown origin) expressed in Escherichia coli BL21(DE3) using cefotaxime/nitrocefin as substrate by measuring substrate hydrolysis at 200 uM by spectrophotometric analysis
[12] = Inhibition of beta-lactamase CphA (unknown origin) expressed in Escherichia coli BL21(DE3) using imipenem as substrate by measuring substrate hydrolysis at 200 uM by spectrophotometric analysis
[13] = Inhibition of beta-lactamase VIM-2 (unknown origin) expressed in Escherichia coli LZ2310 assessed as potentiation of cefoxitin antibacterial activity by measuring cefoxitin induced diameter of inhibition zone at 40 uM incubated for 18 hrs by disk diffusion method (reference value: 14 mm); how it was run: as §2
[14] = Inhibition of beta-lactamase CphA (unknown origin) expressed in Escherichia coli BL21(DE3) using imipenem as substrate by measuring substrate hydrolysis by spectrophotometric analysis; how it was run: as §4
[15] = Inhibition of beta-lactamase IMP-1 (unknown origin) expressed in Escherichia coli BL21(DE3) using imipenem as substrate by measuring substrate hydrolysis by spectrophotometric analysis; how it was run: as §1
[16] = Inhibition of beta-lactamase NDM1 (unknown origin) expressed in Escherichia coli BL21(DE3) using cefotaxime/nitrocefin as substrate by measuring substrate hydrolysis at 100 uM by spectrophotometric analysis
[17] = Inhibition of beta-lactamase VIM4 (unknown origin) expressed in Escherichia coli BL21(DE3) using imipenem as substrate by measuring substrate hydrolysis by spectrophotometric analysis; how it was run: as §1
[18] = Inhibition of beta-lactamase L1 (unknown origin) expressed in Escherichia coli BL21(DE3) using nitrocefin as substrate by measuring substrate hydrolysis preincubated for 30 mins by spectrophotometric analysis; how it was run: as §3
[19] = Inhibition of beta-lactamase IMP-1 (unknown origin) expressed in Escherichia coli LZ2310 assessed as potentiation of ceftazidime antibacterial activity by measuring ceftazidime induced diameter of inhibition zone at 40 uM incubated for 18 hrs by disk diffusion method (reference value: 9 mm); how it was run: as §2
[20] = Inhibition of beta-lactamase VIM2 (unknown origin) expressed in Escherichia coli BL21(DE3) using imipenem as substrate by measuring substrate hydrolysis by spectrophotometric analysis; how it was run: as §1
[21] = Inhibition of beta-lactamase VIM-4 (unknown origin) expressed in Escherichia coli LZ2310 assessed as potentiation of ampicillin antibacterial activity by measuring ampicillin induced diameter of inhibition zone at 40 uM incubated for 18 hrs by disk diffusion method (reference value: 6 mm); how it was run: as §2
[22] = Inhibition of beta-lactamase L1 (unknown origin) expressed in Escherichia coli BL21(DE3) using nitrocefin as substrate by measuring substrate hydrolysis at 200 uM preincubated for 30 mins by spectrophotometric analysis

| inhibition [2] | inhibition [5] | inhibition [6] | inhibition [7] | inhibition [9] | inhibition [10] | inhibition [11] | inhibition zone (IZ) [13] | inhibition [16] | inhibition zone (IZ) [19] | SMILES | Ki [14] | Ki [15] | Ki [17] | Ki [18] | further results |
| --- | --- | --- | --- | --- | --- | --- | --- | --- | --- | --- | --- | --- | --- | --- | --- |
| inactive | inactive | inactive | 40% | inactive | – | – | – | – | – | S=c1[nH]nc(-c2ccc(Cl)cc2)n1/N=C/c1ccc(OCc2ccccc2)cc1 | – | – | – | – | inhibition [1]: inactive; inhibition zone (IZ) [3]: 15 mm; Ki [4]: 4.1 µM; inhibition [8]: inactive |
| 45% | – | 73% | 32% | – | inactive | 50% | – | – | – | O=C(O)c1ccccc1/C=N/n1c(-c2ccncc2)n[nH]c1=S | – | – | – | – | inhibition [12]: inactive |
| – | inactive | – | – | inactive | – | inactive | 14 mm | inactive | 9 mm | S=c1[nH]nc(-c2cccc3ccccc23)n1/N=C/c1ccc(OCc2ccccc2)cc1 | 4 µM | 0.1 µM | 2400 nM | 30000 nM | – |
| inactive | – | – | – | – | – | – | 14 mm | – | 9 mm | O=C(O)c1ccccc1/C=N/n1c(C(c2ccccc2)c2ccccc2)n[nH]c1=S | 13 µM | – | 9000 nM | 100 nM | inhibition [1]: inactive; inhibition zone (IZ) [3]: 15 mm; Ki [4]: 4.1 µM |
| 37% | 30% | 47% | 46% | – | inactive | inactive | – | inactive | – | Oc1ccc(/C=N/n2c(Cc3ccccc3)n[nH]c2=S)c(O)c1 | – | – | – | – | inhibition [12]: inactive |
| – | – | 57% | 59% | – | – | inactive | 14 mm | inactive | 9 mm | Cc1ccccc1-c1n[nH]c(=S)n1/N=C/c1ccc(C(=O)O)cc1 | 31 µM | 11 µM | – | – | Ki [20]: 11 µM |
| – | 58% | 55% | 55% | – | – | – | – | 32% | 9 mm | COc1ccc(/C=N/n2c(-c3ccccc3C)n[nH]c2=S)c(O)c1 | 32 µM | 9 µM | – | – | – |
| 33% | 30% | 60% | 40% | – | inactive | inactive | – | inactive | – | Oc1ccc(/C=N/n2c(COc3ccc4ccccc4c3)n[nH]c2=S)c(O)c1 | – | – | – | – | inhibition [12]: inactive |
| – | inactive | 32% | – | inactive | – | inactive | – | inactive | 10 mm | Oc1ccc(/C=N/n2c(-c3cccc4ccccc34)n[nH]c2=S)c(O)c1 | 4 µM | 10 µM | – | 2000 nM | inhibition zone (IZ) [21]: 6 mm |
| 30% | inactive | inactive | inactive | inactive | 30% | – | – | – | – | S=c1[nH]nc(CC(c2ccccc2)c2ccccc2)n1/N=C/c1ccc(OCc2ccccc2)cc1 | – | – | – | – | inhibition zone (IZ) [3]: 15 mm; inhibition [22]: inactive; inhibition [8]: inactive |
| – | – | – | – | – | – | inactive | 14 mm | inactive | 9 mm | Cc1ccccc1-c1n[nH]c(=S)n1/N=C/c1cccc(-c2cccc(C(=O)O)c2)c1 | 40 µM | 9 µM | 300 nM | 900 nM | inhibition zone (IZ) [21]: 6 mm; Ki [20]: 1.1 µM |
| – | inactive | – | – | inactive | – | inactive | – | inactive | 9 mm | Cc1ccccc1-c1n[nH]c(=S)n1/N=C/c1ccccc1[N+](=O)[O-] | 5 µM | 11 µM | 2400 nM | 30000 nM | inhibition zone (IZ) [21]: 6 mm |
